Results reported in PubChem BioAssay.
Inconclusive results are not listed. Active and inactive are the calls of the source.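 How the source made its calls, unless noted: active means inhibition over a set limit, the all-compound mean plus 3 SD, in both replicate runs; inconclusive means over that limit in just one replicate run; inactive means at or under that limit in both runs.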

Key:
[1] = OD615 S. cerevisiae growth inhibition, permissive medium, pilot counter-assay, permissive growth control for S. cerevisiae lifespan shortening project (AID 705;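 active means growth inhibition above 25% in both replicates, a cutoff set 3 SD above the mean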); details: OD615, 24 h, at 10 µM, stronger effect = higher value
Procedure, shortened: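 assay system = Saccharomyces cerevisiae strain carrying genetically modified DeaD replicative-lifespan system | technique = absorbance (optical density) at 615 nm | buffer or medium = permissive raffinose/galactose medium | timing = cells pre-grown 4 h, then 24 h compound exposure, 30 °C humidified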

[2] = Restrictive medium S. cerevisiae growth inhibition, OD615, pilot screen of yeast lifespan reduction project, restrictive growth control (AID 706;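 active means growth inhibition above a set limit, 3 SD over mean compound inhibition, in both replicates, cut at about 43% in these data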;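 further: modified DeaD lifespan yeast strain shifted to restrictive glucose medium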); details: OD615, 48 h, at 10 µM, stronger effect = higher value
Procedure, shortened: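 System: modified S. cerevisiae. Buffer or medium: CSMM-D glucose medium. Incubation: 4 h pre-growth plus 48 h compound exposure, 30 °C. Detection: absorbance (optical density) measured at 615 nm.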

[3] = viability gain of MRP-1-high H69AR cells under doxorubicin, pilot screen, MRP-1 activator project, CellTiter-Glo, duplicate (AID 807;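 active means viability increase at or above a cutoff of the median across tested compounds plus 3 SD, cut at about 8.5% in these data, passing the limit was not always enough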;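 further: compound pretreatment 18-22 h then 72 h combined with doxorubicin; 0% = doxorubicin alone and 100% = vehicle without doxorubicin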); details: H69AR viability with doxorubicin, CellTiter-Glo luminescence; at 10 µM; stronger effect = higher value
[4] = growth suppression of beta-catenin knockout HCT116, pilot screen, human colon tumor cells (AID 823;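 active means cell viability at or below a set limit in both duplicate runs, the limit being the all-compound median minus 4 SD, cut at about 23% in these data, passing the limit was not always enough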;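 further: 0% = wells killed by 20 µM Hyamine and 100% = untreated DMSO cell wells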); details: CellTiter-Glo, 60 h, at 10 µM, stronger effect = lower value
[5] = growth suppression of PTEN-deleted HCT116, pilot screen, cell-based, HCT116 clonal line, CellTiter-Glo (AID 824;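 active means viability at or below 27.92% in each of two runs, the all-compound median minus 4 SD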;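 further: 0% = 20 µM Hyamine control and 100% = vehicle cell control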); details: 60 h, at 10 µM, stronger effect = lower value
[6] = inhibitors of the yeast RAM network, pilot screen, dse1pr::URA3 reporter, 5-FOA selection (AID 869);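 further: 0% = DMSO wells with no growth and 100% = 10 µM 1-NA-PP1 with full growth; RAM network block rescues cells from 5-FOA so hits raise OD615 growth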; details: S. cerevisiae dse1pr::URA3 5-FOA growth, OD615, 2 d; at 10 µM; stronger effect = higher value; strain carries analog-sensitive mutant Cbk1 kinase
[7] = RAM signaling pathway blockade in yeast – S. cerevisiae, Pdr1DBD-CYC8 efflux-inhibited sensitized strain, primary screen (AID 1298;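 active means RAM network inhibition above 8.4% in each of two replicates, 3 SD over the compound average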;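 further: 0% = DMSO untreated cells without growth and 100% = 10 µM 1-NA-PP1 full growth; higher means more yeast growth rescued from 5-FOA killing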); details: S. cerevisiae cbk1-as DSE1-URA3 strain, 5-FOA growth OD615, 2 d; at 50 µM; stronger effect = higher value

Nc1ccc(SC(F)(F)F)cc1C(=O)c1ccccc1
inactive: growth inhibition [1] -6.7% | growth inhibition [2] -13.2% | viability increase [3] -0.99% | viability [4] 74% | viability [5] 70.4% | inhibition [6] -2.23% | RAM network inhibition [7] 3.77%

CC1(C)CC(=O)C(C=NCCCN2CCOCC2)=C(O)C1
inactive: growth inhibition [1] -0.685% | growth inhibition [2] 0.465% | viability increase [3] -0.36% | viability [4] 97.6% | viability [5] 97% | inhibition [6] -0.16% | RAM network inhibition [7] -0.83%

O=C(Cn1cc2c(n1)CCCC2)NCCCN1CCN(Cc2ccccc2)CC1
inactive: growth inhibition [1] -1.54% | growth inhibition [2] -1.17% | viability increase [3] -2.71% | viability [4] 91.5% | viability [5] 93.2% | inhibition [6] 0.61% | RAM network inhibition [7] -0.1%

C=CCOC(=O)C1=C(C)NC(=O)NC1c1ccc(Cl)cc1 (configuration not stated)
inactive: growth inhibition [1] -3.88% | growth inhibition [2] -3.15% | viability increase [3] 0.95% | viability [4] 102% | viability [5] 88.2% | inhibition [6] -0.115% | RAM network inhibition [7] 2.31%

O=C(CCS(=O)(=O)c1ccccc1)Nc1nc(-c2ccccn2)cs1
active: viability [4] 8.11% | viability [5] 6.03%
inactive: growth inhibition [1] -9.64% | growth inhibition [2] -13.3% | viability increase [3] -8.92% | inhibition [6] 1.85% | RAM network inhibition [7] 3.99%

Cc1noc(C(=O)N2CC3(C)CC2CC(C)(C)C3)c1Cl (configuration not stated)
inactive: growth inhibition [1] -13% | growth inhibition [2] -13.2% | viability increase [3] 0.45% | viability [4] 82.9% | viability [5] 83% | inhibition [6] -0.145% | RAM network inhibition [7] 5.28%

Cc1cc(NC(=O)Nc2cccc3ccccc23)no1
inactive: growth inhibition [1] -3.55% | growth inhibition [2] 1.52% | viability increase [3] -4% | viability [4] 95.3% | viability [5] 89.1% | inhibition [6] -0.175% | RAM network inhibition [7] 5.09%

CC(=O)OC(/C(O)=C(\C#N)c1nc2ccccc2[nH]1)c1ccccc1 (configuration not stated)
inactive: growth inhibition [1] 0.55% | growth inhibition [2] 3.63% | viability increase [3] -0.98% | viability [4] 59.6% | viability [5] 54.3% | inhibition [6] 1.63% | RAM network inhibition [7] 3.42%

FC(F)C(F)(F)C1=CC(c2ccccc2)=NCCN1
inactive: growth inhibition [1] -9.88% | growth inhibition [2] -17.6% | viability increase [3] -1.16% | viability [4] 96.7% | viability [5] 85.5% | inhibition [6] 1.59% | RAM network inhibition [7] 2.09%

CC(C)Oc1cc(O)c2c(=O)c(-c3ccc(O)cc3)coc2c1
inactive: growth inhibition [1] -14.2% | growth inhibition [2] -15.1% | viability increase [3] -6.33% | viability [4] 79.8% | viability [5] 64.5% | inhibition [6] 0.605% | RAM network inhibition [7] -3.3%

CCCCn1c2nc3ccccc3nc2c2c(=N)oc(C)nc21
inactive: growth inhibition [1] -7.3% | growth inhibition [2] -6.79% | viability increase [3] -4.49% | viability [4] 96.6% | viability [5] 85.1% | inhibition [6] 0.265% | RAM network inhibition [7] 0.62%

CCOC(=O)C1CCN(C(=O)Cn2cc3c(n2)CCC(C)C3)CC1 (configuration not stated)
inactive: growth inhibition [1] -5.55% | growth inhibition [2] -0.07% | viability increase [3] 0.98% | viability [4] 97.6% | viability [5] 95.6% | inhibition [6] 1.87% | RAM network inhibition [7] 1.77%

CCOC(=O)CN1C(=O)C(O)(CC(=O)c2ccccn2)c2ccccc21 (configuration not stated)
inactive: growth inhibition [1] -10.3% | growth inhibition [2] 3.35% | viability increase [3] -4.5% | viability [4] 82.8% | viability [5] 92% | inhibition [6] 1.31% | RAM network inhibition [7] 1.78%

Cc1ccccc1OCC(=O)Nc1ccccc1N1CCOCC1
inactive: growth inhibition [1] -1.63% | growth inhibition [2] 6.71% | viability increase [3] -5.31% | viability [4] 91.7% | viability [5] 84.7% | inhibition [6] 1.22% | RAM network inhibition [7] 6.55%

O=C(O)CCC(=O)N1CCc2cc(S(=O)(=O)Nc3ccc4c(c3)OCCO4)ccc21
inactive: growth inhibition [1] -4.35% | growth inhibition [2] -7.19% | viability increase [3] -1.45% | viability [4] 94% | viability [5] 96.3% | inhibition [6] 0.535% | RAM network inhibition [7] -1.56%

CCN1CCN(c2ncnc3c2sc2nc(N4CCOCC4)c4c(c23)CCC4)CC1
inactive: growth inhibition [1] -5.5% | growth inhibition [2] -14.1% | viability increase [3] -4.51% | viability [4] 85.1% | viability [5] 86.3% | inhibition [6] 0.195% | RAM network inhibition [7] 5.27%
